Experimental data taken from ChEMBL document CHEMBL2311384, “Probing the steric requirements of the γ-aminobutyric acid aminotransferase active site with fluorinated analogues of vigabatrin” (Bioorg Med Chem, 2013).
Calls of active or inactive are those of the source. No cut-off for these calls is given here.

Key:
[1] = biological target: 4-aminobutyrate aminotransferase, mitochondrial (Sus scrofa, UniProt P80147); assay: Reversible inhibition of pig brain GABA-AT using GABA as substrate
Procedure, shortened: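 Pig brain GABA-AT, purified in-house, mixed with excess SSADH (from GABase), then inhibitor at several concentrations added in assay buffer: 87 mM potassium pyrophosphate pH 8.6, 6 mM GABA, 5 mM α-ketoglutarate, 1.25 mM NADP+, 3.3 mM β-mercaptoethanol. Rate read directly without preincubation as NADPH absorbance at 340 nm. IC50 from concentration-response fit; Ki via Cheng-Prusoff.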

[2] = biological target: 4-aminobutyrate aminotransferase, mitochondrial (Sus scrofa) (UniProt P80147); assay: Reversible inhibition of pig brain GABA-AT using GABA as substrate at 23 mM
[3] = biological target: 4-aminobutyrate aminotransferase, mitochondrial (Sus scrofa) (UniProt P80147); assay: Activity at pig brain GABA-AT assessed as glutamate production at 3 mM preincubated for 20 mins relative to GABA
Procedure, shortened: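 GABA-AT purified from pig brain; substrate tested as turnover substrate in 100 mM potassium pyrophosphate pH 8.6 with α-ketoglutarate; glutamate formed detected by glutamate oxidase/horseradish peroxidase/Amplex Red fluorescence (ex 530, em 590 nm); scaled to glutamate standard curve (0–10 µM); highest rates, between 15 and 25 min, used.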

[4] = biological target: 4-aminobutyrate aminotransferase, mitochondrial (Sus scrofa) (UniProt P80147); assay: Time dependent inhibition of pig brain GABA-AT using GABA as substrate at 5 mM up to 150 mins
Procedure, shortened: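 Pig brain GABA-AT in 100 mM potassium phosphate pH 7.0 preincubated at 25 °C with β-mercaptoethanol, α-ketoglutarate and compound (5 mM final); aliquots taken at time points into assay solution (GABA, α-ketoglutarate, NADP+, pH 8.6) with excess SSADH; remaining activity from 340 nm NADPH absorbance rate.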

4-aminobutyrate aminotransferase, mitochondrial (Sus scrofa), sequence (P80147 whole entry): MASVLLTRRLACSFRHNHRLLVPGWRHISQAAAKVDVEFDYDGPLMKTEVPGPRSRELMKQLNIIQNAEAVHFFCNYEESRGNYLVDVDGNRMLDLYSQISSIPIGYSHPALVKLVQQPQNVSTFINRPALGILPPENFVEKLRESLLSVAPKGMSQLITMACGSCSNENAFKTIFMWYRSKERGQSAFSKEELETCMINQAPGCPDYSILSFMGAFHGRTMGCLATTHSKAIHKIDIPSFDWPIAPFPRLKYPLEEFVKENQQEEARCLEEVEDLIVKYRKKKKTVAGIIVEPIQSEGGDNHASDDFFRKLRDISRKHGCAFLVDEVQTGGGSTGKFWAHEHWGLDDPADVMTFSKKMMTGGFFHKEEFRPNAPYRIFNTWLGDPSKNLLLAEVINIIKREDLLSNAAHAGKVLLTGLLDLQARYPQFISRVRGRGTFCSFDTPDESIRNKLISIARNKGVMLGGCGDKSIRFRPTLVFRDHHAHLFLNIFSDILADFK
4-aminobutyrate aminotransferase, mitochondrial, sequence (P80147 whole entry): as above

Row | SMILES | Ki [1] [µM] | inhibition [2] | Activity [3] [%] | inhibition [4]
1 | N[C@@H]1C=C[C@H](C(=O)O)C1 | 40 | – | – | –
2 | C[C@H](F)[C@@H](N)CCC(=O)O | – | inactive | 0.11 | inactive
3 | C[C@@H](F)[C@@H](N)CCC(=O)O | – | inactive | 0.32 | inactive
4 | C[C@@H](F)[C@H](N)CCC(=O)O | – | inactive | 0.02 | inactive
